The record followed here is ChEMBL document CHEMBL1128483, “Peptide mimetics of thyrotropin-releasing hormone based on a cyclohexane framework: design, synthesis, and cognition-enhancing properties” (1995).

SMILES strings stand for the structures.

Holding throughout (type): functional
In test [1] the test system is Mus musculus. As to the kind of experiment: Activity was evaluated in C57BL/10 mice by Morris water Maze test and mean latency for TRH was reported at 1.0 mg/Kg i.p. dosage. An outline of the steps: (§1)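 Male C57BL/10 mice (17–21 g, housed 10 per group, food and water ad libitum). Drug in saline or 5% acacia, 10 mL/kg, given ip 30 min before the first of four trials to find a hidden submerged platform. Score was each mouse's mean total latency over the four trials; group mean ± SEM. Vehicle group included. Analysis: one-way ANOVA, then Dunnett t-test versus vehicle, p < 0.05.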

Test [2] deals with Mus musculus. Nature of the test: Activity was evaluated in C57BL/10 mice by Morris water Maze test and mean latency for TRH was reported at 0.001 mg/Kg i.p. dosage. In a few lines: as §1
The subject of test [3] is Mus musculus. Nature of the test: Activity was evaluated in C57BL/10 mice by Morris water Maze test and mean latency for TRH was reported at 0.1 mg/Kg i.p. dosage. An outline of the steps: as §1
Test [4] has as its system Mus musculus. Nature of the test: Activity was evaluated in C57BL/10 mice by Morris water Maze test and mean latency for TRH was reported at 0.01 mg/Kg i.p. dosage. In a few lines:
as §1

In test [5] the test system is Mus musculus. As to the kind of experiment: Activity was evaluated in C57BL/10 mice by Morris water Maze test and mean latency for TRH was reported at 0.01 mg/Kg p.o. dosage. In a few lines: (§2)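 Spatial water-maze task in male C57BL/10 mice (17–21 g, group-housed, ad libitum food and water). Oral dosing (saline or 5% acacia vehicle, 10 mL/kg) 30 min before four trials locating a submerged platform. Latency recorded per trial; the mean total over the four trials was the animal's score, reported as mean ± SEM. Vehicle controls included. Groups compared with vehicle by one-way ANOVA and Dunnett t-test (p < 0.05).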

The subject of test [6] is Mus musculus. Nature of the test: Activity was evaluated in C57BL/10 mice by Morris water Maze test and mean latency for TRH was reported at 0.03 mg/Kg i.p. dosage. An outline of the steps: as §1
Test [7] concerns Mus musculus. As to the kind of experiment: Activity was evaluated in C57BL/10 mice by Morris water Maze test and mean latency for TRH was reported at 0.3 mg/Kg p.o. dosage. In a few lines:
as §2

Test [8] deals with Mus musculus. As to the kind of experiment: Activity was evaluated in C57BL/10 mice by Morris water Maze test and mean latency for TRH was reported at 0.003 mg/Kg p.o. dosage. In a few lines: as §2
Test [9] relates to Mus musculus. As to the kind of experiment: Activity was evaluated in C57BL/10 mice by Morris water Maze test and mean latency for TRH was reported at 0.1 mg/Kg p.o. dosage. An outline of the steps: as §2
Test [10] relates to Mus musculus. Nature of the test: Activity was evaluated in C57BL/10 mice by Morris water Maze test and mean latency for TRH was reported at 0.003 mg/Kg i.p. dosage. In a few lines: as §1
The test system of test [11] is Mus musculus. Nature of the test: Activity was evaluated in C57BL/10 mice by Morris water Maze test and mean latency for TRH was reported at 0.03 mg/Kg p.o. dosage. An outline of the steps:
as §2

In test [12] the test system is Mus musculus. Nature of the test: Activity was evaluated in C57BL/10 mice by Morris water Maze test and mean latency for TRH was reported at 0.3 mg/Kg i.p. dosage. An outline of the steps:
as §1

Test [13] deals with Mus musculus. Nature of the test: Activity was evaluated in C57BL/10 mice by Morris water Maze test and mean latency for TRH was reported at 0.0003 mg/Kg p.o. dosage. An outline of the steps: as §2
The test system of test [14] is Mus musculus. Nature of the test: Activity was evaluated in C57BL/10 mice by Morris water Maze test and mean latency for TRH was reported at 0.00003 mg/Kg p.o. dosage. In a few lines: as §2
The subject of test [15] is Mus musculus. As to the kind of experiment: Activity was evaluated in C57BL/10 mice by Morris water Maze test and mean latency for TRH was reported at 3 mg/Kg i.p. dosage. An outline of the steps:
as §1

In test [16] the test system is Mus musculus. Nature of the test: Activity was evaluated in C57BL/10 mice by Morris water Maze test and mean latency for TRH was reported at 0.00003 mg/Kg i.p. dosage. An outline of the steps: as §1
In test [17] the test system is Mus musculus. Nature of the test: Activity was evaluated in C57BL/10 mice by Morris water Maze test and mean latency for TRH was reported at 0.0003 mg/Kg i.p. dosage. An outline of the steps:
as §1

The test system of test [18] is Mus musculus. As to the kind of experiment: Activity was evaluated in C57BL/10 mice by Morris water Maze test and mean latency for TRH was reported at 3 mg/Kg p.o. dosage. An outline of the steps: as §2
For test [19], the system named is Mus musculus. Nature of the test: Activity was evaluated in C57BL/10 mice by Morris water Maze test and mean latency for TRH was reported at 3.0 mg/Kg i.p. dosage. In a few lines:
as §1

Test [20] deals with Mus musculus. As to the kind of experiment: Activity was evaluated in C57BL/10 mice by Morris water Maze test and mean latency for TRH was reported at 10.0 mg/Kg i.p. dosage. In a few lines:
as §1

For the compound `NC(=O)C[C@@H]1C[C@H](Cc2c[nH]cn2)C[C@H](C[C@@H]2CCC(=O)N2)C1`, the Mean latency is 25.23 s in the test with Mus musculus [1], 47.62 s in the test on Mus musculus [2], 45.06 s in the test with Mus musculus [3] and 38.72 s with Mus musculus [4].
Take `NC(=O)C[C@@H]1C[C@@H](Cc2c[nH]cn2)C[C@H](C[C@@H]2CCC(=O)N2)C1`: the Mean latency with Mus musculus [1] was found to be 24.19 s; in the test on Mus musculus [3], 46.09 s; with Mus musculus [4], 57.12 s.
On to `C[C@H]1C[C@@H](CC(N)=O)C[C@@H](C[C@@H]2CCC(=O)N2Cc2ccccc2)C1`, for which the Mean latency worked out at 35.88 s with Mus musculus [5]; 26.49 s in the test with Mus musculus [6]; 46.53 s in the test with Mus musculus [7]; 42.2 s in the test on Mus musculus [8]; 24.55 s with Mus musculus [9]; 36.26 s in the test with Mus musculus [10]. Moreover, the Mean latency was found to be 32.87 s in the test with Mus musculus [11], 47.48 s in the test on Mus musculus [2], 26.87 s in the test on Mus musculus [3] and 22.15 s in the test with Mus musculus [4].
For `C[C@H]1C[C@@H](CC(N)=O)C[C@@H](C[C@@H]2CCC(=O)N2)C1`, the Mean latency with Mus musculus [6] came to 37.86 s; in the test with Mus musculus [12], 43.13 s; in the test on Mus musculus [3] it was 30.08 s; in the test on Mus musculus [4] it was 42.77 s.
In the case of `NC(=O)C[C@@H]1C[C@H](Cc2c[nH]cn2)C[C@H](C[C@@H]2CCC(=O)N2Cc2ccccc2)C1`, the Mean latency was 30.9 s with Mus musculus [13]; 15.65 s with Mus musculus [6]; 46.67 s in the test on Mus musculus [14]; 31.62 s in the test with Mus musculus [15]; 62.15 s in the test with Mus musculus [16]; 17.62 s in the test with Mus musculus [12]. For the same compound, the Mean latency with Mus musculus [8] is on record as 35.23 s; in the test with Mus musculus [10], 22.24 s; in the test on Mus musculus [11], 21.1 s; in the test with Mus musculus [17] it was 33.29 s.
For the compound `NC(=O)C[C@@H]1C[C@@H](Cc2c[nH]cn2)C[C@H](C[C@@H]2CCC(=O)N2Cc2ccccc2)C1`, the Mean latency with Mus musculus [13] came to 42.81 s; in the test on Mus musculus [18], 43.72 s; with Mus musculus [14], 51.7 s; in the test with Mus musculus [7] it was 27.59 s; in the test on Mus musculus [8], 37.01 s; in the test with Mus musculus [11], 28.87 s.
Consider `NC(=O)[C@@H]1CCCN1C(=O)[C@H](Cc1c[nH]cn1)NC(=O)[C@@H]1CCC(=O)N1` [PROTIRELIN], for which the Mean latency in the test on Mus musculus [6] turned out to be 32.69 s; in the test on Mus musculus [19], 33.57 s; in the test with Mus musculus [12], 20.85 s; in the test on Mus musculus [10] it was 43.08 s; in the test with Mus musculus [1], 28.87 s; in the test with Mus musculus [2], 50.59 s. For the same compound, the figures for the Mean latency in the test with Mus musculus [20], with Mus musculus [3] and in the test on Mus musculus [4] were 46 s, 25.76 s and 37.97 s, respectively.
